Legend:
[1] = system: Rattus norvegicus; assay: Attenuation of CP55940-induced hypotension in iv dosed rat; type: functional
How it was run: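 Male normotensive anaesthetized Wistar rats; antagonist given i.v. at several doses (n=2 per dose) 10 min before CP55,940 0.1 mg/kg i.v. Hypotension develops within 1 min; lowest blood pressure taken as the hypotensive effect. ED50 is the dose inhibiting the CP55,940 hypotensive effect by 50%, calculated from the linear part of the percentage dose-response curve.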

[2] = Retention time of the compound by LC-MS/MS method; type: physicochemical
How it was run: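 Reaction mix without radiolabel, AMP condition, with 7.5 μg eYFP vesicles. Supernatant after 16,000–20,000g spin diluted in 50% acetonitrile/0.1% TFA. Gradient of 0.1% TFA water/acetonitrile, 50→90% B over 5 min. Electrospray triple quadrupole. Duplicates, at least three experiments.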

[3] = target: T1, ATP-binding cassette sub-family C member 4 (Homo sapiens, UniProt O15439); assay: Inhibition of MRP4-mediated E2-17betaG transport in human MRP4 expressing HEK293 cells at 7 uM during 5 mins; type: ADME, cell-based; conditions: hek293, 5 min
T1 sequence (O15439 whole entry): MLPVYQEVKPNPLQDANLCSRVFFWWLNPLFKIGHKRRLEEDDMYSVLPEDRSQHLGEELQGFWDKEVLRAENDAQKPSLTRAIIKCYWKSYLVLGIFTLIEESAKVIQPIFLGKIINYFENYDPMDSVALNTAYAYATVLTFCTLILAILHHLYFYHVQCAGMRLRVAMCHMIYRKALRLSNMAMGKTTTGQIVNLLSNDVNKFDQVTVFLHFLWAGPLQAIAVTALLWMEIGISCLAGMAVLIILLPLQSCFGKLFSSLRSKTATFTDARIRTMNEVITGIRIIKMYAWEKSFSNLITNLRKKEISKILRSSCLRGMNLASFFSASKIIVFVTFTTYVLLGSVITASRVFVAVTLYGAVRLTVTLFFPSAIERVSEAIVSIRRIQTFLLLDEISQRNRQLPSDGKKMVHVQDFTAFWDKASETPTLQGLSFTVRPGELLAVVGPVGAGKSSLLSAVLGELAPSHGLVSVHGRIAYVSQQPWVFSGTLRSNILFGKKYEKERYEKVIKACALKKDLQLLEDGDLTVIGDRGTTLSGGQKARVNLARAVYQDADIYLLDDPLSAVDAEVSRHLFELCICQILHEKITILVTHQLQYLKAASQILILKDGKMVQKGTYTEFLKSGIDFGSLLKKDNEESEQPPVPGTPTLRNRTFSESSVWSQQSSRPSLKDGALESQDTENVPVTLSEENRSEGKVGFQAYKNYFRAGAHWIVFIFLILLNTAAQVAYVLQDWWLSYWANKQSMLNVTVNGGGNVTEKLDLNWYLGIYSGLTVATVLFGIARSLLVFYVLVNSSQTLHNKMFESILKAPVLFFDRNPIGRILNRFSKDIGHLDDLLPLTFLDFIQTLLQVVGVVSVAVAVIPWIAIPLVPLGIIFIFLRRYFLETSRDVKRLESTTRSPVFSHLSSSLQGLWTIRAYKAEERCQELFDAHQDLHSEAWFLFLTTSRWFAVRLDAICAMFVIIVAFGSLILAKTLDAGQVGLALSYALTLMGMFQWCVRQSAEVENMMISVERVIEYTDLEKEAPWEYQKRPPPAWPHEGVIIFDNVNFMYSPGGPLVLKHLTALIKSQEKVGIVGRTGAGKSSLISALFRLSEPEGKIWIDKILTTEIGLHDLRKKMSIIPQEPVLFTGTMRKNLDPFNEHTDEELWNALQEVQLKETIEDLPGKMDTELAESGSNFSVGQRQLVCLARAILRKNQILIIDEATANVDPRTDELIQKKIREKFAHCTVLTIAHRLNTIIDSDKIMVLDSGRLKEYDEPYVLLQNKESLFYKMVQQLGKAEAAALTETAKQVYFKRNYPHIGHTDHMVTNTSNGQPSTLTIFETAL
How it was run: (§1)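 Inside-out membrane vesicles from HEK293 cells transduced with MRP baculovirus (5 mM butyrate at 24 h, harvested day 3). Reaction: 7.5 µg vesicles in TS buffer pH 7.4 with 4 mM ATP, 10 mM MgCl2 and [3H]E2-17βG, 37°C for 5 min. E2-17βG was 0.16 µM (MRP1), 20 µM (MRP2) or 0.12 µM (MRP4). Uptake was read by rapid filtration and scintillation counting. ATP-dependent uptake was taken as ATP minus AMP values, with drug-free uptake set at 100%. Nominal 10 or 100 µM antagonist; actual concentration measured by LC-MS/MS. Three independent experiments.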

[4] = target: T2, Multidrug resistance-associated protein 1 (Homo sapiens, UniProt P33527); assay: Inhibition of MRP1-mediated E2-17betaG transport in human MRP1 expressing HEK293 cells at 7 uM during 5 mins; type: ADME, cell-based; conditions: hek293, 5 min; how it was run: as §1
[5] = target: T3, ATP-binding cassette sub-family C member 2 (Homo sapiens, UniProt Q92887); assay: Induction of MRP2-mediated E2-17betaG transport in human MRP2 expressing HEK293 cells at 7 uM during 5 mins; type: ADME, cell-based; conditions: hek293, 5 min; how it was run: as §1
[6] = target: T1, ATP-binding cassette sub-family C member 4; assay: (§2) Inhibition of MRP4-mediated E2-17betaG transport in human MRP4 expressing HEK293 cells at 12 uM during 5 mins; type: ADME, cell-based; conditions: hek293, 5 min, 12 µM
How it was run: (§3)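 MRP4-expressing HEK293 inside-out vesicles (baculovirus transduction). 7.5 μg protein with 4 mM ATP, 10 mM MgCl2 in TS buffer and 0.12 μM [3H]E2-17βG, 5 min at 37°C. Filter-bound radioactivity counted; AMP control subtracted for ATP-dependent uptake. Nominal 10/100 μM antagonist, actual concentrations by LC-MS/MS. Percent of untreated, three independent experiments.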

[7] = target: T2, Multidrug resistance-associated protein 1; assay: (§4) Inhibition of MRP1-mediated E2-17betaG transport in human MRP1 expressing HEK293 cells at 12 uM during 5 mins; type: ADME, cell-based; conditions: hek293, 5 min, 12 µM
How it was run: (§5)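 Inside-out membrane vesicles from MRP1-baculovirus-transduced HEK293 cells. 7.5 μg vesicles in TS buffer, 4 mM ATP, 10 mM MgCl2, 0.16 μM [3H]E2-17βG, 5 min at 37°C. Stopped on ice, then rapid filtration and scintillation counting. ATP minus AMP uptake taken as net. Nominal 10 or 100 μM antagonist, actual levels by LC-MS/MS. Expressed as % of untreated. Three independent experiments.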

[8] = target: T3, ATP-binding cassette sub-family C member 2; assay: Induction of MRP2-mediated E2-17betaG transport in human MRP2 expressing HEK293 cells at 12 uM during 5 mins; type: ADME, cell-based; conditions: hek293, 5 min
How it was run: (§6)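 Inside-out membrane vesicles from HEK293 cells transduced with MRP2 baculovirus (sodium butyrate 5 mM added at 24 h, harvested day 3). 7.5 μg vesicles in TS buffer (pH 7.4) with 4 mM ATP, 10 mM MgCl2, 20 μM [3H]E2-17βG, 5 min at 37°C. Rapid filtration and scintillation counting; AMP values subtracted. Nominal 10 and 100 μM antagonist, actual levels measured by LC-MS/MS. Untreated set at 100%. Three independent experiments.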

[9] = target: T3, ATP-binding cassette sub-family C member 2; assay: Induction of MRP2-mediated E2-17betaG transport in human MRP2 expressing HEK293 cells at 0.7 to 1.3 uM during 5 mins; type: ADME, cell-based; conditions: hek293, 5 min; how it was run: as §6
[10] = target: T1, ATP-binding cassette sub-family C member 4; assay: Inhibition of MRP4-mediated E2-17betaG transport in human MRP4 expressing HEK293 cells at 1 to 3 uM during 5 mins; type: ADME, cell-based; conditions: hek293, 5 min; how it was run: as §3
[11] = target: T2, Multidrug resistance-associated protein 1; assay: Inhibition of MRP1-mediated E2-17betaG transport in human MRP1 expressing HEK293 cells at 1 to 3 uM during 5 mins; type: ADME, cell-based; conditions: hek293, 5 min; how it was run: as §5
[12] = target: T3, ATP-binding cassette sub-family C member 2; assay: Induction of MRP2-mediated E2-17betaG transport in human MRP2 expressing HEK293 cells at 1 to 3 uM during 5 mins; type: ADME, cell-based; conditions: hek293, 5 min; how it was run: as §6
[13] = target: T1, ATP-binding cassette sub-family C member 4; assay: Noncompetitive inhibition of MRP4-mediated E2-17betaG transport in human MRP4 expressing HEK293 cells by Dixon plot; type: ADME, cell-based
[14] = target: ATP-binding cassette sub-family C member 3 (Homo sapiens, UniProt O15438); assay: Inhibition of MRP3-mediated E2-17betaG transport in human MRP3 expressing HEK293 cells in presence of 15 uM E2-17betaG; type: ADME, cell-based
How it was run: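 Vesicles from MRP3-transduced HEK293 cells. 7.5 μg in TS buffer with 4 mM ATP and 10 mM MgCl2, substrate [3H]E2-17βG at 15 μM, with antagonists at high concentrations. Incubated at 37°C, filtered and counted. ATP-dependent uptake calculated by AMP subtraction.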

[15] = target: T1, ATP-binding cassette sub-family C member 4; assay: Inhibition of MRP4-mediated E2-17betaG transport in human MRP4 expressing HEK293 cells in presence of 0.1 to 1 uM E2-17betaG
[16] = target: T4, MRP4 (ABCC4) (Homo sapiens, UniProt O15439); assay: as §2; type: ADME, cell-based; conditions: probe E2-17betaG; how it was run: as §3
T4 sequence (O15439 whole entry): T1 sequence (O15439 whole entry)

[17] = target: MRP1 (ABCC1) (Homo sapiens, UniProt P33527); assay: as §4; type: ADME, cell-based; conditions: probe E2-17betaG; how it was run: as §5
[18] = target: T2, Multidrug resistance-associated protein 1; assay: Inhibition of MRP1-mediated E2-17betaG transport in human MRP1 expressing HEK293 cells in presence of 0.16 to 5 uM E2-17betaG
[19] = target: T3, ATP-binding cassette sub-family C member 2; assay: Induction of MRP2-mediated E2-17betaG transport in human MRP2 expressing HEK293 cells at 33 uM during 5 mins; type: ADME, cell-based; conditions: hek293, 5 min; how it was run: as §1
[20] = target: T2, Multidrug resistance-associated protein 1; assay: Inhibition of MRP1-mediated E2-17betaG transport in human MRP1 expressing HEK293 cells at 33 uM during 5 min; type: ADME, cell-based; conditions: hek293, 5 min; how it was run: as §1
[21] = target: T1, ATP-binding cassette sub-family C member 4; assay: Inhibition of MRP4-mediated E2-17betaG transport in human MRP4 expressing HEK293 cells at 33 uM during 5 mins; type: ADME, cell-based; conditions: hek293, 5 min; how it was run: as §1
[22] = Cmax in male human subjects; type: ADME, organism-based; conditions: in vivo
[23] = target: T4, MRP4 (ABCC4); assay: Inhibition of MRP4-mediated E2-17betaG transport in human MRP4 expressing HEK293 cells at 4 uM during 5 mins; type: ADME, cell-based; conditions: probe E2-17betaG; how it was run: as §3
[24] = target: T3, ATP-binding cassette sub-family C member 2; assay: Induction of MRP2-mediated E2-17betaG transport in human MRP2 expressing HEK293 cells at 4 uM during 5 mins; type: ADME, cell-based; conditions: hek293, 5 min; how it was run: as §6

Sequence of ATP-binding cassette sub-family C member 3 (O15438 whole entry): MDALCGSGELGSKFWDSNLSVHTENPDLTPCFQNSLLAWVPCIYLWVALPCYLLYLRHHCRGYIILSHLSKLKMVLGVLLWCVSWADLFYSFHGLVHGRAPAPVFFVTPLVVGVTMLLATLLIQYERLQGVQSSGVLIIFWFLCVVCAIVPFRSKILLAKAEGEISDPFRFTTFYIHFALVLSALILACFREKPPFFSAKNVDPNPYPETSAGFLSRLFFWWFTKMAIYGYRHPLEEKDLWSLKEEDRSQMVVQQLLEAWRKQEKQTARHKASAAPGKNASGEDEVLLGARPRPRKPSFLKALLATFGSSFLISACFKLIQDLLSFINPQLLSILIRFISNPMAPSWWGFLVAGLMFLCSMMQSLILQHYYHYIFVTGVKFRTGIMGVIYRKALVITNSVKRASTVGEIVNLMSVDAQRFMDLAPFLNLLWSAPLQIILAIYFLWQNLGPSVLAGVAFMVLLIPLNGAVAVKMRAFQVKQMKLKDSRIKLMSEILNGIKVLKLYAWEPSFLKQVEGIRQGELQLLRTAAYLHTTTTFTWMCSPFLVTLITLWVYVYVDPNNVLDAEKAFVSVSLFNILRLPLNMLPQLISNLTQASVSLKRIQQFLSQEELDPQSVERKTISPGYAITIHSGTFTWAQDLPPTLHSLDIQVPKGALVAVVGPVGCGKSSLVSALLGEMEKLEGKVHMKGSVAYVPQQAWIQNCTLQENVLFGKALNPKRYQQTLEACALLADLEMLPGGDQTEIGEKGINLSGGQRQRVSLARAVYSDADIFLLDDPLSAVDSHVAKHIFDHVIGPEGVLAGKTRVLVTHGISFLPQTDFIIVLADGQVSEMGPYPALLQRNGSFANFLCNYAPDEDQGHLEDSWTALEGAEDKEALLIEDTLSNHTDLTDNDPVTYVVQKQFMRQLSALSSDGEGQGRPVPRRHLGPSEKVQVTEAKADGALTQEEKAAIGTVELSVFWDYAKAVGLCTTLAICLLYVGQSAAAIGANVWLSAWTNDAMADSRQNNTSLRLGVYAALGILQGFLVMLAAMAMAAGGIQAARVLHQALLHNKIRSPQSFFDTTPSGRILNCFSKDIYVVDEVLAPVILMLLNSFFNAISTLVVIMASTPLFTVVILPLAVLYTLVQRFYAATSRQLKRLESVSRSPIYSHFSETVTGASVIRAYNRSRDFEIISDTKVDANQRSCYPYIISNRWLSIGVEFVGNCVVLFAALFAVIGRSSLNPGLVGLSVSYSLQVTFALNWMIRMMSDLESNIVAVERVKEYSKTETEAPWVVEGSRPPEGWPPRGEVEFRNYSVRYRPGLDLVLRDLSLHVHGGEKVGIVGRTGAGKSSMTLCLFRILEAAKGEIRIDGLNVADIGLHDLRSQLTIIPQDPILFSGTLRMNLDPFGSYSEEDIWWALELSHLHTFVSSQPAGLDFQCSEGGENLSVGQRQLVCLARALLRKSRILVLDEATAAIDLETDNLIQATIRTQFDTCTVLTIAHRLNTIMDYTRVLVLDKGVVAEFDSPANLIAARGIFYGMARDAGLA
T2 sequence (P33527 whole entry): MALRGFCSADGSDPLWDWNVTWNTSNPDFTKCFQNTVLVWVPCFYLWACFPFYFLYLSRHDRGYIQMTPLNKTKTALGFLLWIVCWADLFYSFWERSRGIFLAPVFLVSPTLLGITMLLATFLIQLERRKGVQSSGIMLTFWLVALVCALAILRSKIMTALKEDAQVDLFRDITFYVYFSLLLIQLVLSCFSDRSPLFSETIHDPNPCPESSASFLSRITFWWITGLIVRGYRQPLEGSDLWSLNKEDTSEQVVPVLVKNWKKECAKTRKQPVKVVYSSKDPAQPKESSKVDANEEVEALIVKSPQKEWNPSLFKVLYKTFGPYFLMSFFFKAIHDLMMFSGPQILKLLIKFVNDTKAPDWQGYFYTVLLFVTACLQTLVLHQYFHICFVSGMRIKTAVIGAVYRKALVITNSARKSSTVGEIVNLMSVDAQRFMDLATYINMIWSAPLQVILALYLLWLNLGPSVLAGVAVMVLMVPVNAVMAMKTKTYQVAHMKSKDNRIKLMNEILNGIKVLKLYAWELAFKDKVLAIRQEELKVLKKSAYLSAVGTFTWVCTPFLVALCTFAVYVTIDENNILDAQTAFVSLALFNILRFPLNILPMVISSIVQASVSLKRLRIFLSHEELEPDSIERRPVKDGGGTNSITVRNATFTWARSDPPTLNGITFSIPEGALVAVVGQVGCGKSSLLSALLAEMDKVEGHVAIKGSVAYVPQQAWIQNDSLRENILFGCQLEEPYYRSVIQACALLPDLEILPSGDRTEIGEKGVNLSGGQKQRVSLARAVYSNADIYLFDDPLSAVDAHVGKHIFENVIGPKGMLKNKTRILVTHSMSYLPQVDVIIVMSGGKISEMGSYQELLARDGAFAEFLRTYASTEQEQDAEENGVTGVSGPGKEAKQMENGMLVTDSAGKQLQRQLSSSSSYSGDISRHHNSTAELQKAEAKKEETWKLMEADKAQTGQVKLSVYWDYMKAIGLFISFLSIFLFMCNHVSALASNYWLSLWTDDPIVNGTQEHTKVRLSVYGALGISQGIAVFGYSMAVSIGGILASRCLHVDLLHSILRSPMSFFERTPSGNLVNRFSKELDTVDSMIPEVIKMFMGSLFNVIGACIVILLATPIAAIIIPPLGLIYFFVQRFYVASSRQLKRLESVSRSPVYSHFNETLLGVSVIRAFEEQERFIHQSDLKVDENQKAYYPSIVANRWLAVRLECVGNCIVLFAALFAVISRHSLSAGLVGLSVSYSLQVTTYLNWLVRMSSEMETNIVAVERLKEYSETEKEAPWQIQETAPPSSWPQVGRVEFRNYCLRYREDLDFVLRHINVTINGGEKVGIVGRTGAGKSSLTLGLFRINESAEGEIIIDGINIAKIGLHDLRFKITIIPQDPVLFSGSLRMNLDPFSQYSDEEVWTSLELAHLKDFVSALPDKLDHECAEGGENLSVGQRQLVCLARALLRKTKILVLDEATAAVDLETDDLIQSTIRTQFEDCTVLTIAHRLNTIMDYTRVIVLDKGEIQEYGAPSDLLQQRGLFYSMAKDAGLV
T3 sequence (Q92887 whole entry): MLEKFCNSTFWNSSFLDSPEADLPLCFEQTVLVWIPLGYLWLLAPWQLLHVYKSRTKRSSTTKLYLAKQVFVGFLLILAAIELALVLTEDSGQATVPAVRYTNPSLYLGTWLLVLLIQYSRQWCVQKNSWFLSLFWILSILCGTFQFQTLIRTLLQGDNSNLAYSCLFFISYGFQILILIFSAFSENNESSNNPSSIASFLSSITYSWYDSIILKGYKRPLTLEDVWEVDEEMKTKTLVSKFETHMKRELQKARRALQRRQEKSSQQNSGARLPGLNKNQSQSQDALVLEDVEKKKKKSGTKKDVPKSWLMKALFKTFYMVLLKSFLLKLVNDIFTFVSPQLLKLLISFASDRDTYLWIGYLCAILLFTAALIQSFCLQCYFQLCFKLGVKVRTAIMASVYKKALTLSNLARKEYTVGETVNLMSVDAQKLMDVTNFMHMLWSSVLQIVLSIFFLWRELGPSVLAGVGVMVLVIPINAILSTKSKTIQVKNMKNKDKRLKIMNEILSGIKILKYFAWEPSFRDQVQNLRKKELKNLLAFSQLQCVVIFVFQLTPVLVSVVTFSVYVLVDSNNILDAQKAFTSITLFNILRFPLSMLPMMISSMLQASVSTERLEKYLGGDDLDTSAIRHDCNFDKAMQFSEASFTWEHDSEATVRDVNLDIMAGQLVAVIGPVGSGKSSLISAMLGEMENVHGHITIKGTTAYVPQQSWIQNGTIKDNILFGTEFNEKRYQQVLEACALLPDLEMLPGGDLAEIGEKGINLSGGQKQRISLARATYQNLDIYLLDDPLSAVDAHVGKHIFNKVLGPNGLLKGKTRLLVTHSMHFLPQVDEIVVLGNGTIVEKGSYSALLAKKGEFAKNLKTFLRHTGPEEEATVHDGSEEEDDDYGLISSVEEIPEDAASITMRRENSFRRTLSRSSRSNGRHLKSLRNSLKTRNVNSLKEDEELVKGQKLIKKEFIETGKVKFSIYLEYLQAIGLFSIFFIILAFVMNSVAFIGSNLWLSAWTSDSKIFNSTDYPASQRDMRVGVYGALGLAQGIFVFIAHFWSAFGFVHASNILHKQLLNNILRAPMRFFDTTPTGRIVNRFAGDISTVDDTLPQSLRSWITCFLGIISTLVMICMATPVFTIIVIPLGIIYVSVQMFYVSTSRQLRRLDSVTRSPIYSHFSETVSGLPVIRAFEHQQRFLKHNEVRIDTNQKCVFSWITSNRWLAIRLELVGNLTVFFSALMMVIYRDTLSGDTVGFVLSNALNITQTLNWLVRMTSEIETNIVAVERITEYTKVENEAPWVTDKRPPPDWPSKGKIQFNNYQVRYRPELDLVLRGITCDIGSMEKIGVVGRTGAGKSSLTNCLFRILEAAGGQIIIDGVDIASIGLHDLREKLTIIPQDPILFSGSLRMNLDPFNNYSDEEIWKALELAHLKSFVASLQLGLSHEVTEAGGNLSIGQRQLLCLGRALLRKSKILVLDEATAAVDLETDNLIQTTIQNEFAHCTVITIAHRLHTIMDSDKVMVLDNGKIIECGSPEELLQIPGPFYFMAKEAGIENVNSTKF
Sequence of MRP1 (ABCC1) (P33527 whole entry): as the sequence (P33527 whole entry) above

| SMILES | ED50 [1] [mg/kg] | Retention_time [2] [min] | Activity [9] [%] | inhibition (INH) [10] | inhibition (INH) [11] | Activity [12] | inhibition (INH) [14] | inhibition (INH) [15] | further results |
| --- | --- | --- | --- | --- | --- | --- | --- | --- | --- |
| CCN(CC)S(=O)(=O)NC(=NC)N1CC(c2ccccc2)C(c2ccc(Cl)cc2)=N1 (configuration not stated) | 0.2 | 4.2 | – | – | – | – | – | – | inhibition (INH) [3]: Active; inhibition (INH) [4]: Not Active; Activity [5]: 543% |
| CN=C(NS(=O)(=O)N1CCCC1)N1CC(c2ccccc2)C(c2ccc(Cl)cc2)=N1 (configuration not stated) | 0.7 | 3.5 | – | – | – | – | – | – | inhibition (INH) [6]: Active; inhibition (INH) [7]: Active; Activity [8]: 543% |
| CN/C(=N\S(=O)(=O)N1CCCCCC1)N1CC(c2ccccc2)C(c2ccc(Cl)cc2)=N1 (configuration not stated) | 0.1 | 4.8 | 256 | Not Active | Not Active | 349% | Active | Active | inhibition (INH) ([13]; human, hek293): Active |
| CNC(=NS(=O)(=O)N1CCCCCCC1)N1CC(c2ccccc2)C(c2ccc(Cl)cc2)=N1 (configuration not stated) | – | 5.4 | 256 | Not Active | Not Active | 349% | – | – | – |
| CCN(C)S(=O)(=O)NC(=NC)N1CC(c2ccccc2)C(c2ccc(Cl)cc2)=N1 (configuration not stated) | – | 3.8 | – | – | – | – | Active | Active | inhibition at 5 min, 12 µM [16]: -72%; inhibition at 5 min, 12 µM [17]: -34%; Activity [8]: 543%; Ki [13]: 7 µM; inhibition (INH) [18]: Active |
| C/N=C(\NS(=O)(=O)N(C)C(C)C)N1CC(c2ccccc2)C(c2ccc(Cl)cc2)=N1 (configuration not stated) | – | 4.2 | – | – | – | – | – | – | inhibition (INH) [3]: Active; inhibition (INH) [4]: Active; Activity [5]: 543% |
| C/N=C(\NS(=O)(=O)N(C)C)N1CC(c2ccccc2)C(c2ccc(Cl)cc2)=N1 (configuration not stated) | > 0.3 | 3.2 | – | – | – | – | – | – | Activity [19]: 543%; inhibition (INH) [20]: Active; inhibition (INH) [21]: Active |
| C/N=C(\NS(=O)(=O)N1CCSCC1)N1CC(c2ccccc2)C(c2ccc(Cl)cc2)=N1 (configuration not stated) | – | 4 | 256 | Not Active | Not Active | 349% | – | – | – |
| CN=C(NS(=O)(=O)N1CCS(=O)(=O)CC1)N1CC(c2ccccc2)C(c2ccc(Cl)cc2)=N1 (configuration not stated) | – | 2.6 | – | Not Active | Not Active | Not Active | – | – | – |
| Cc1c(C(=O)NN2CCCCC2)nn(-c2ccc(Cl)cc2Cl)c1-c1ccc(Cl)cc1 [RIMONABANT] | – | 3.2 | – | – | – | – | Active | Active | Cmax [22]: 400 nM; inhibition at 5 min, 4 µM [23]: -58%; Activity [24]: 513%; Ki [13]: 4 µM |
